# MC4R ag barr – activates human MC4R beta-arrestin recruitment; AID 540308; activation, % at 8.9 µM; hit rate 0.98% among 360,000; P32245; U2OS MC4R beta-arrestin complementation, luminescence; percent of melanotan II response, DMSO zero;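 active = activation above a per-plate cutoff, the mean activation of sample wells on that plate plus 3 SD, cut at about 8% in these data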
# Target sequence (P32245 whole entry, looked up): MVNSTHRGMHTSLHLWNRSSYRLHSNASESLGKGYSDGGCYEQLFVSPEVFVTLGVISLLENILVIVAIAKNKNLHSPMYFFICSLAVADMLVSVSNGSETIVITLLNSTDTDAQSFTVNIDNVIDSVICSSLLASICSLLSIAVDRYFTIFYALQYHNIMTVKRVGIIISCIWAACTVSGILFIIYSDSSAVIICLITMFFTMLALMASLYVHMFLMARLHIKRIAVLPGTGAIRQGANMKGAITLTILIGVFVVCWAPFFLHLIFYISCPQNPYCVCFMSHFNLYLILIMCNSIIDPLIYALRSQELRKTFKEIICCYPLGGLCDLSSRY
# MC4R antag cAMP – blocks human MC4R cAMP signaling; MC4R-expressing cells, MTII-stimulated cAMP, LANCE TR-FRET; inhibition, % at 6.5 µM; hit rate 0.48% among 360,000;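 active = inhibition above its plate's cutoff, the mean of tested wells on that plate plus 3 SD, cut at about 29% in these data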;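 note: 0% = Melanotan II alone and 100% = Melanotan II plus saturating MCL0020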
#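 Material: human MC4R-expressing U2OS cells. Probe or stimulus: Melanotan II challenge. Dosing: 6.5 µM single dose. Times: 30-min compound, 1-h challenge, 1-h detection, room temperature. Technique: TR-FRET with Eu-cAMP and labeled anti-cAMP, 671 nm. Replication: singlicate.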
# TMEM16A act – activators or potentiators of mouse TMEM16A chloride channel; AID 623877; B-score at 10 µM; hit rate 0.3% among 340,000; HEK293 TMEM16A/YFP-H148Q/I152L, iodide quench fluorescence; active compounds read low;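 active = fluorescence-ratio B-score plate-corrected deviation score at least 3 library SD below zero, with starting fluorescence score within 5 deviations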;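 note: channel opened by trigger with iodide after compound preincubation; score built on the fluorescence ratio of max minus min over baseline; more negative score means more quench and so TMEM16A activation or potentiation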
# HTR2A ag – mouse HTR2A agonism via beta-arrestin recruitment; P35363; CHO-K1 mHTR2A beta-arrestin complementation, luminescence; percent of 30 µM serotonin response; activation, % at 7.6 µM; hit rate 0.66% among 360,000; AID 624169;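 active = activation above a run cutoff, the mean activation of all tested compounds plus 3 SD, cut at about 14% in these data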;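 note: 0% = plate median of compound wells and 100% = 30 µM serotonin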
# ANO1 block – inhibitors of mouse TMEM16A calcium-activated chloride channel | Q8BHY3 | HEK293 TMEM16A/YFP iodide influx fluorescence, ionomycin | normalized B-score (activity score, 25-100; higher = stronger inhibition) at 10 µM | hit rate 1.2% among 310,000 | AID 588511;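 active = ratio plate-corrected score three or more library SD toward inhibition, starting fluorescence score within five deviations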;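 note: score derived from kinetic fluorescence span divided by baseline fluorescence per well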
# beta cell repl – inducers of beta-cell replication in MIN6 cells; hit rate 0.29% among 330,000; MIN6 cells proliferation, ATPlite luminescence, 48 h; cells starved in 0.2% serum; 100% = growth in 10% serum; proliferation, % at 10 µM;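 active = compounds whose signal lies at least 3.5 SD above the mean of all wells on their plate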;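 note: 0% = DMSO-treated cells in low-serum medium and 100% = 10% serum control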
# cAMP nonselect – nonselective cAMP signaling inhibitor, MC4R antagonist counter-screen; parental U2OS, forskolin cAMP, LANCE TR-FRET; AID 602193; hit rate 26% among 1,600; shares compounds with MC4R antag cAMP; inhibition, % at 6.5 µM;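 active = mean inhibition over triplicates above the low-control well mean plus 3 SD, set per campaign, cut at about 13% in these data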;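 note: signal is single emission at 671 nm which falls as cellular cAMP rises; 0% = forskolin-stimulated wells and 100% = buffer without forskolin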
# MC4R cAMP antag – human MC4R cAMP antagonism confirmation. AID 602195. MC4R-expressing cells, MTII-stimulated cAMP, TR-FRET. shares compounds with MC4R antag cAMP. hit rate 27% among 1,600. inhibition, % at 6.5 µM; in the data active = inhibition above about 29%;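 note: 0% = agonist stimulated wells alone and 100% = agonist stimulated wells plus saturating reference antagonist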
# Active calls of the source: *; i = inactive; / = no result given. Rows were chosen to be rich in hits. Some 3.4% of all compounds tested hit in one or more screens of this group.
SMILES,MC4R ag barr,MC4R antag cAMP,TMEM16A act,HTR2A ag,ANO1 block,beta cell repl,cAMP nonselect,MC4R cAMP antag
NC(=O)COC(=O)[C@H](Cc1c[nH]c2ccccc12)NC(=O)c1ccc(F)cc1,-2,32*,i,-3,i,0,14*,23
CC1CCCCC1NC(=O)COC(=O)c1ccccn1 (centres undefined),-3,1,i,-1,i,-1,/,/
O=C1Nc2ccccc2/C1=C/c1ccccc1Cl,0,6,i,-5,i,-5,/,/
C=CC(=O)N1C/C(=C/c2ccc(F)cc2)C(=O)/C(=C\c2ccc(F)cc2)C1,-5,40*,i,-6,/,/,28*,22
COC(=O)c1sc(-c2cccs2)cc1NC(=O)/C=C/C(=O)O,-2,32*,i,-4,i,-3,8,5
COc1cccc(C2CC(c3ccccc3)Nc3nc(N)nn32)c1 (centres undefined),0,0,i,-1,i,-3,/,/
CS(=O)(=O)c1nc(-c2ccc(Br)cc2)cc(-c2ccccc2)c1C#N,4,43*,i,-2,i,-6,25*,65*
CC(=O)Nc1cccc(NC(=O)COc2ccc3c(c2)OCO3)c1,1,1,i,-5,i,-2,/,/
CC(CO)NS(=O)(=O)c1cc(Cl)ccc1F (centres undefined),0,4,/,-2,/,/,/,/
O=C1NC[C@H](c2ccccc2)OC(=O)[C@@H](Cc2ccc(F)cc2)C/C=C\C[C@H]1CC(=O)N(CCO)Cc1ccccc1,-1,45*,i,-1,/,-6,2,22
COCCNC(=O)CCc1c(C)nc2nc(-c3cc(OC)cc(OC)c3)nn2c1C,0,29*,i,-2,i,3,1,-17
COc1ccc(C)c2sc(N(CCN(C)C)C(=O)c3cccc(N4C(=O)CCC4=O)c3)nc12,-1,-4,i,-1,i,3,/,/
Cc1ccnc(NC(=O)c2cnc(Cl)c(Cl)c2)c1,-1,32*,i,3,i,0,18*,22
CCCc1cc(=O)[nH]c(SCC(=O)Nc2ccc(C)c(S(=O)(=O)N3CCCCC3)c2)n1,-2,1,i,0,/,-3,/,/
CC1OC2(C)OC(=N)C1(C#N)C(C#N)(C#N)C2c1ccccc1 (centres undefined),-2,-1,i,-2,i,-2,/,/
CCN(Cc1ccccc1)C(=O)CCc1nc(-c2ccc(C)cc2)no1,-2,0,i,-3,i,-1,/,/
CN(CC(=O)Nc1ccccc1C(F)(F)F)C(=O)C1=COCCO1,0,1,i,-2,i,0,/,/
CCOc1ccc(CCNC(=O)c2cc(C)nc3ccccc23)cc1OCC,-2,-2,i,-4,i,1,/,/
Cc1cc(NC(=O)CSc2nc(-c3cccnc3)ccc2C#N)no1,0,11,i,4,i,-1,/,/
Cc1ccc(S(=O)(=O)NCC(=O)OC(C)C(=O)Nc2ncc(Cl)cc2Cl)cc1 (centres undefined),-2,31*,i,6,i,0,14*,27
Cc1cccc(NC(=O)CSc2nnc(CSc3nc(C)cc(C)n3)o2)c1,1,0,i,0,i,0,/,/
Cc1nc(SCCC(=O)O)c2ccccc2n1,1,54*,i,2,i,-3,19*,34*
COc1ccc2c(c1)nc(NCCCO)n2Cc1ccccc1,-2,3,i,-3,i,-2,/,/
Cc1ccccc1CNC(=O)CN1C(=O)c2ccccc2S1(=O)=O,1,29*,i,4,i,0,2,1
CCN(c1ccccc1)S(=O)(=O)c1cc(C(=O)OC2CCOC2=O)ccc1C (centres undefined),-3,40*,i,-2,/,-2,24*,37*
SMILES,MC4R ag barr,MC4R antag cAMP,TMEM16A act,HTR2A ag,ANO1 block,beta cell repl,cAMP nonselect,MC4R cAMP antag
C=CCn1nnnc1-c1cccc(Cl)c1,0,34*,i,1,i,-2,5,4
CC(=O)Nc1ccccc1OCCOc1ccc(Br)cc1,-1,36*,i,0,i,-2,1,-4
N/C(CC(=O)Nc1ccc(F)c(Cl)c1)=N\OC(=O)c1cccs1,0,36*,i,-7,i,-4,-4,4
O=C(O)c1cccc(NC(=O)c2ccc3c(c2)C(=O)N(CC2CCCO2)C3=O)c1 (centres undefined),-1,6,i,3,i,-2,/,/
O=C(NCC1CCCO1)c1ccc(Cl)c(NS(=O)(=O)c2ccc(F)cc2)c1 (centres undefined),-1,5,/,-3,/,/,/,/
C=CC[C@@H](CC(=O)N(CCO)Cc1ccccc1)C(=O)NC[C@H](OC(=O)[C@@H](CC=C)Cc1ccc(F)cc1)c1ccccc1,2,35*,i,13,/,-6,0,0
CCC1=NN(S(=O)(=O)c2ccc(C)cc2)C(O)(C(F)(F)F)C1 (centres undefined),1,29*,i,2,i,-4,-2,-7
O=C(CCc1nnc2n(Cc3ccccc3)c(=O)c3ccccc3n12)NCCN1CCOCC1,-1,7,i,-2,i,-1,/,/
Cc1cc(C(C)(C)C)ccc1OCCCCN1CCCC1,-1,-3,i,-8,i,0,/,/
CC(C)Cc1nc2oc3c(Cl)ncnc3c2c2c1CCCC2,-2,46*,i,8,i,-6,14*,32*
COc1ccc(NC(=O)NCCCCc2ccccc2)cc1,0,11,i,3,i,-2,/,/
O=C(CCC1CCCC1)Nc1cccc(Cc2ccncc2)c1,1,33*,i,-4,i,-3,-3,-14
O=C1Nc2ccccc2-n2nnnc2C1N1CCN(c2ccccn2)CC1 (centres undefined),/,/,/,-5,/,/,/,/

# High-throughput results deposited in PubChem BioAssay by several laboratories.
